Measurements: ChEMBL document CHEMBL1131450, “Synthesis and antitumor evaluation of 2,5-disubstituted-indazolo[4, 3-gh]isoquinolin-6(2H)-ones (9-aza-anthrapyrazoles)” (J Med Chem, 1998)
In brackets after ≈: the same amount, converted by molar mass.

Key:
LoVo [1] = experiment: In vitro cytotoxicity on human colon adenocarcinoma (LoVo ) tumor cell line.; assay type: functional, cell-based
MX1 [2] = experiment: In vivo antitumor activity was measured on MX-1 human mammary carcinoma cells. TWI%=tumor weight inhibition. Optimal dose 120 mg/kg/day.; assay type: functional
P388 [3] = experiment: In vivo antitumor activity was measured on systemic P388 murine leukemia cells. Optimal dose 90 mg/kg/day.; assay type: functional, Mus musculus
Outline: (§1)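 CD2F1 male mice given 10⁶ P388 leukemia cells iv (day 0); drug given iv on days 1, 4 and 7. Survival expressed as T/C% = median survival time of treated / median survival of controls × 100, reported at optimal dose (mg/kg/day) or maximum tested dose.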

LoVo [4] = experiment: Resistance index measured as the ratio of IC50 of LoVo/Dx cell line to that of LoVo cell line.; assay type: functional, Homo sapiens
LoVo/Dx (Homo sapiens) = experiment: cells
P388 [5] = experiment: In vivo antitumor activity was measured on systemic P388 murine leukemia cells. Optimal dose 40 mg/kg/day.; assay type: functional, Mus musculus; conditions: in the assay text read “6 mg/kg/day” for “40 mg/kg/day”; outline: as §1
MX1 [6] = experiment: In vivo antitumor activity was measured on MX-1 human mammary carcinoma cells. TWI%=tumor weight inhibition. Optimal dose 11 mg/kg/day.; assay type: functional
P388 [7] = experiment: In vivo antitumor activity was measured on systemic P388 murine leukemia cells. Optimal dose 9 mg/kg/day.; assay type: functional, Mus musculus; outline: as §1
MX1 [8] = experiment: In vivo antitumor activity was measured on MX-1 human mammary carcinoma cells. TWI%=tumor weight inhibition. Optimal dose 4.5 mg/kg/day.; assay type: functional
P388 [9] = experiment: In vivo antitumor activity was measured on systemic P388 murine leukemia cells. Optimal dose 2 mg/kg/day.; assay type: functional, Mus musculus; outline: as §1
MX1 [10] = experiment: Antitumor activity was measured on MX-1 human mammary carcinoma cells. TWI%=tumor weight inhibition. Optimal dose at 13.5 mg/kg/day; assay type: functional
P388 [11] = experiment: In vivo antitumor activity was measured on systemic P388 murine leukemia cells. Optimal dose at 13.5 mg/kg/day; assay type: functional, Mus musculus; outline: as §1

IC50 (LoVo/Dx (Homo sapiens)) | SMILES | IC50 (LoVo [1]) | TWI (MX1 [2]) | T/C (P388 [3]) | RI (LoVo [4]) | T/C (P388 [5]) | TWI (MX1 [6]) | T/C (P388 [7]) | TWI (MX1 [8]) | T/C (P388 [9]) | TWI (MX1 [10]) | T/C (P388 [11])
> 100 µg/mL | O=C1c2ccncc2-c2nn(CCNCCO)c3ccc(NCCO)c1c23 | 53.1 µg/mL (≈ 145 µM) | 49% | 113% | >1.9 |  |  |  |  |  |  | 
15.9 µg/mL (≈ 45.4 µM) | CN(C)CCNc1ccc2c3c(nn2CCN)-c2cnccc2C(=O)c13 | 0.3 µg/mL (≈ 0.856 µM) |  |  | 53 |  | 80% | 231% |  |  |  | 
4.3 µg/mL (≈ 12.3 µM) | CN(C)CCn1nc2c3c(c(NCCN)ccc31)C(=O)c1ccncc1-2 | 0.16 µg/mL (≈ 0.457 µM) |  |  | 27 |  |  |  | 87% | 213% |  | 

The next lines start with the compound.

SMILES | IC50 (LoVo/Dx (Homo sapiens)) | IC50 (LoVo [1]) | TWI (MX1 [2]) | T/C (P388 [3]) | RI (LoVo [4]) | T/C (P388 [5]) | TWI (MX1 [6]) | T/C (P388 [7]) | TWI (MX1 [8]) | T/C (P388 [9]) | TWI (MX1 [10]) | T/C (P388 [11])
CNCCn1nc2c3c(c(NCCNCCO)ccc31)C(=O)c1ccncc1-2 | 31.6 µg/mL (≈ 83.1 µM) | 0.29 µg/mL (≈ 0.762 µM) |  |  | 109 | 181% |  |  |  |  |  | 
Cl.Cl.O=C1c2c(O)cccc2-c2nn(CCNCCO)c3ccc(NCCNCCO)c1c23 | 44.5 µg/mL | 0.053 µg/mL |  |  | 840 |  |  |  |  |  | 95% | 147%
